pKd: −log10 of the molar value.
Experiments:
di-Zn-NDM-1 [1] = target: T1, di-Zn-NDM-1 (Klebsiella pneumoniae, UniProt C7C422); assay: 1H-15N TROSY-HSQC and 19F NMR titration of di-Zn-NDM-1 with inhibitors; type: binding; details: di-Zn-NDM-1, 298 K
apo-NDM-1 [2] = target: T2, apo-NDM-1 (Klebsiella pneumoniae, UniProt C7C422); assay: 1H-15N TROSY-HSQC and 19F NMR titration of apo-NDM-1 with inhibitors; type: binding; details: apo-NDM-1, 298 K
di-Zn-NDM-1 [3] = target: T1, di-Zn-NDM-1; assay: 19F NMR titration, dissociation constant with di-Zn-NDM-1; type: binding
Outline: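 NDM-1 (residues 36−270) carrying a C-terminal His6 tag, expressed in E. coli BL21 (DE3) and purified by Ni2+-affinity and size-exclusion chromatography. di-Zn protein, 0.1−0.3 mM, titrated with test compound at ratios chosen so the protein was mostly bound. 19F spectra recorded at each ratio. Kd derived from titration of the residue Y229 signal.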

apo-NDM-1 [4] = target: T2, apo-NDM-1; assay: Thermal stability by circular dichroism, apo-NDM-1; details: CD, ellipticity at 208 nm; apo-NDM-1 alone 46.1 °C
di-Zn-NDM-1 [5] = target: T1, di-Zn-NDM-1; assay: Thermal stability by circular dichroism, di-Zn-NDM-1

T2 sequence (C7C422 36-270): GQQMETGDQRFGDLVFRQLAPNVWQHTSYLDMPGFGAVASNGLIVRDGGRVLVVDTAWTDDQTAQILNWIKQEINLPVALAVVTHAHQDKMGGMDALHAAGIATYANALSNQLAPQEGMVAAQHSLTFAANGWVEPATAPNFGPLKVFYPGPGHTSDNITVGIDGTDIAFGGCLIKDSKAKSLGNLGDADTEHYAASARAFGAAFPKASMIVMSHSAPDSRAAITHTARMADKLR
T1 sequence (C7C422 36-270): as above

| Compound | changes of 1H-15N TROSY-HSQC / 19F spectra upon titration (di-Zn-NDM-1 [1]) | changes of 1H-15N TROSY-HSQC / 19F spectra upon titration (apo-NDM-1 [2]) | pKd (di-Zn-NDM-1 [3]) | Tm of ebselen-bound apo-NDM-1 (apo-NDM-1 [4]) | Tm of ebselen-bound di-Zn-NDM-1 (di-Zn-NDM-1 [5]; CD, ellipticity at 208 nm, di-Zn-NDM-1 alone 53.9 °C) | Tm lower than that of di-Zn-NDM-1 (di-Zn-NDM-1 [5]; ebselen-bound di-Zn-NDM-1 vs di-Zn-NDM-1) |
| --- | --- | --- | --- | --- | --- | --- |
| O[C@@H](CS)[C@@H](O)CS (racemic) [DTT, dithiothreitol] | large chemical shift changes | No changes | 4.52 | – | – | – |
| OCC(S)CS (stereo not drawn) [2,3-dimercapto-1-propanol] | large chemical shift changes | No changes | 3.15 | – | – | – |
| CC(CS)C(=O)O (stereo not drawn) [3-mercaptoisobutyric acid] | large chemical shift changes | No changes | – | – | – | – |
| c1ccc(CN(Cc2ccccn2)Cc2ccccn2)nc1 [TPA, tris-picolylamine] | significant changes | only minute chemical shift changes | – | – | – | – |
| N[C@@H](C(=O)N[C@@H]1C(=O)N2C(C(=O)O)=C(Cl)CS[C@H]12)c1ccccc1 [cefaclor] | almost all of the cross-peaks in the 2D TROSY-HSQC spectra disappear | almost all of the cross-peaks in the 2D TROSY-HSQC spectra disappear | – | – | – | – |
| O=C(O)c1cc[c]([Hg][Cl])cc1 [chloromercuribenzoic acid, 4-chloromercuribenzoic acid] | almost all of the cross-peaks in the 2D TROSY-HSQC spectra disappear | almost all of the cross-peaks in the 2D TROSY-HSQC spectra disappear | – | – | – | – |
| O=C(O)c1cccc(C(=O)O)n1 [dipicolinic acid] | significant changes | only minute chemical shift changes | – | – | – | – |
| O=c1c2ccccc2[se]n1-c1ccccc1 [ebselen] | almost all of the cross-peaks in the 2D TROSY-HSQC spectra disappear | almost all of the cross-peaks in the 2D TROSY-HSQC spectra disappear | – | 46.1 °C | 48.4 °C | about 5.5 °C |
| c1cnc2c(c1)ccc1cccnc12 [phenanthroline] | significant changes | only minute chemical shift changes | – | – | – | – |
| O=C(O)CNC(=O)C(CS)Cc1ccccc1 (stereo not drawn) [thiorphan] | large chemical shift changes | No changes | – | – | – | – |
| CC(S)C(=O)NCC(=O)O (stereo not drawn) [tiopronin] | large chemical shift changes | No changes | 3.92 | – | – | – |
| colloidal bismuth subcitrate [CBS] | no changes | shifted significantly | – | – | – | – |

From publication PMC10052233 (JACS Au, 2023)
